What was measured:
[1] = biological target: T1, Tyrosine-protein phosphatase non-receptor type 1 (Homo sapiens, UniProt P18031); experiment: Inhibitory effect against recombinant human protein-tyrosine phosphatase 1B (PTP1B), using p-nitrophenyl phosphate substrate at pH 5.5.
T1 sequence (P18031 whole entry): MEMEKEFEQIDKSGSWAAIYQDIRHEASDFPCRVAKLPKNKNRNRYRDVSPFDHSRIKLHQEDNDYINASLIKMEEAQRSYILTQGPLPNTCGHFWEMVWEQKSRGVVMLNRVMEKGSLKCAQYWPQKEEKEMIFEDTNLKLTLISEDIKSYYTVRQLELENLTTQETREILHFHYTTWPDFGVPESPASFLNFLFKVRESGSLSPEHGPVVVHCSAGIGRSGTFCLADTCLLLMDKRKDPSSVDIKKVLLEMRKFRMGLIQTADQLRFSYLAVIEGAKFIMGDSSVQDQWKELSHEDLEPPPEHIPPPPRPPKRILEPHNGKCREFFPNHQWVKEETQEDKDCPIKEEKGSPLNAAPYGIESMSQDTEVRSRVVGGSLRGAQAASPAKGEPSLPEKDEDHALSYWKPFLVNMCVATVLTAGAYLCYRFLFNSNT

[2] = biological target: T1, Tyrosine-protein phosphatase non-receptor type 1; experiment: Inhibition of human recombinant Protein-tyrosine phosphatase 1B.
Outline: (§1)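 Enzyme is a soluble recombinant human PTP1B (residues 1–321). Ki is measured at pH 5.5 with p-nitrophenyl phosphate (pNPP) as substrate.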

[3] = biological target: T2, Tyrosine-protein phosphatase non-receptor type 2 (Homo sapiens, UniProt P17706); experiment: Inhibition of T cell protein tyrosine phosphatase (TC-PTP) at pH 7.0; type: single protein
T2 sequence (P17706 whole entry): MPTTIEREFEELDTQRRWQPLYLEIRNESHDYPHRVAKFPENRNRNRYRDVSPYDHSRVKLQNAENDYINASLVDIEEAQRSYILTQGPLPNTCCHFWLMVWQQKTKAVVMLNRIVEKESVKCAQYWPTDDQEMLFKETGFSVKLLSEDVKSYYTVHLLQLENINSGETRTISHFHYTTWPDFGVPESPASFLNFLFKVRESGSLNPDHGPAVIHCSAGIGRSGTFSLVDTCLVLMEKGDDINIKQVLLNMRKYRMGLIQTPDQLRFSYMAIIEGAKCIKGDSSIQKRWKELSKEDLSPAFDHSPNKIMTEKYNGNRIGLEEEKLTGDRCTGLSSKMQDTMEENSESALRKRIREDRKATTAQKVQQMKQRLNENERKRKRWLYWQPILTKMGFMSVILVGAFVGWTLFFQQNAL
Outline: (§2)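 Ki from a pNPP hydrolysis assay with recombinant TC-PTP, run at pH 7.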

[4] = biological target: Receptor-type tyrosine-protein phosphatase F (Homo sapiens, UniProt P10586); experiment: Inhibitory effect against protein-tyrosine phosphatase Lar, using p-nitrophenyl phosphate as substrate at pH 5.5.
[5] = biological target: Receptor-type tyrosine-protein phosphatase alpha (Homo sapiens, UniProt P18433); experiment: Inhibitory effect against human protein-tyrosine phosphatase alpha (PTPalpha), using p-nitrophenyl phosphate substrate at pH 5.5.
Outline: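 Ki from pNPP hydrolysis assays at pH 5.5 with recombinant PTPα or LAR.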

[6] = biological target: T1, Tyrosine-protein phosphatase non-receptor type 1; experiment: Inhibitory effect against recombinant human PTP1B (Protein Tyrosine phosphatase 1B) using p-nitrophenyl phosphate substrate at pH 5.5; outline: as §1
[7] = Oral bioavailability; type: ADME, organism-based; settings: eutheria, in vivo, read-out: f (po)
[8] = Pharmacokinetic Parameter t1/2 was reported for Protein Tyrosine Phosphatase 1B; type: ADME, organism-based; settings: in vivo
[9] = Pharmacokinetic Parameter clearance was reported for Protein Tyrosine Phosphatase 1B; type: ADME, organism-based; settings: in vivo
[10] = biological target: T2, Tyrosine-protein phosphatase non-receptor type 2; experiment: Inhibitory effect against inhibitory effect against T cell protein tyrosine phosphatase (TC-PTP) using p-nitrophenyl phosphate as substrate at pH 7.0; outline: as §2
[11] = biological target: T1, Tyrosine-protein phosphatase non-receptor type 1; experiment: Inhibitory effect against recombinant human Protein-tyrosine phosphatase 1B (PTP1B) using p-nitrophenyl phosphate substrate at pH 5.5;ND is not determined; outline: as §1
[12] = Pharmacokinetic Parameter Vss was reported for Protein Tyrosine Phosphatase 1B; type: ADME, organism-based; settings: in vivo; read-out: Vss
[13] = Pharmacokinetic Parameter half life was reported for Protein Tyrosine Phosphatase 1B; type: ADME, organism-based; settings: in vivo

Receptor-type tyrosine-protein phosphatase F, sequence (P10586 whole entry): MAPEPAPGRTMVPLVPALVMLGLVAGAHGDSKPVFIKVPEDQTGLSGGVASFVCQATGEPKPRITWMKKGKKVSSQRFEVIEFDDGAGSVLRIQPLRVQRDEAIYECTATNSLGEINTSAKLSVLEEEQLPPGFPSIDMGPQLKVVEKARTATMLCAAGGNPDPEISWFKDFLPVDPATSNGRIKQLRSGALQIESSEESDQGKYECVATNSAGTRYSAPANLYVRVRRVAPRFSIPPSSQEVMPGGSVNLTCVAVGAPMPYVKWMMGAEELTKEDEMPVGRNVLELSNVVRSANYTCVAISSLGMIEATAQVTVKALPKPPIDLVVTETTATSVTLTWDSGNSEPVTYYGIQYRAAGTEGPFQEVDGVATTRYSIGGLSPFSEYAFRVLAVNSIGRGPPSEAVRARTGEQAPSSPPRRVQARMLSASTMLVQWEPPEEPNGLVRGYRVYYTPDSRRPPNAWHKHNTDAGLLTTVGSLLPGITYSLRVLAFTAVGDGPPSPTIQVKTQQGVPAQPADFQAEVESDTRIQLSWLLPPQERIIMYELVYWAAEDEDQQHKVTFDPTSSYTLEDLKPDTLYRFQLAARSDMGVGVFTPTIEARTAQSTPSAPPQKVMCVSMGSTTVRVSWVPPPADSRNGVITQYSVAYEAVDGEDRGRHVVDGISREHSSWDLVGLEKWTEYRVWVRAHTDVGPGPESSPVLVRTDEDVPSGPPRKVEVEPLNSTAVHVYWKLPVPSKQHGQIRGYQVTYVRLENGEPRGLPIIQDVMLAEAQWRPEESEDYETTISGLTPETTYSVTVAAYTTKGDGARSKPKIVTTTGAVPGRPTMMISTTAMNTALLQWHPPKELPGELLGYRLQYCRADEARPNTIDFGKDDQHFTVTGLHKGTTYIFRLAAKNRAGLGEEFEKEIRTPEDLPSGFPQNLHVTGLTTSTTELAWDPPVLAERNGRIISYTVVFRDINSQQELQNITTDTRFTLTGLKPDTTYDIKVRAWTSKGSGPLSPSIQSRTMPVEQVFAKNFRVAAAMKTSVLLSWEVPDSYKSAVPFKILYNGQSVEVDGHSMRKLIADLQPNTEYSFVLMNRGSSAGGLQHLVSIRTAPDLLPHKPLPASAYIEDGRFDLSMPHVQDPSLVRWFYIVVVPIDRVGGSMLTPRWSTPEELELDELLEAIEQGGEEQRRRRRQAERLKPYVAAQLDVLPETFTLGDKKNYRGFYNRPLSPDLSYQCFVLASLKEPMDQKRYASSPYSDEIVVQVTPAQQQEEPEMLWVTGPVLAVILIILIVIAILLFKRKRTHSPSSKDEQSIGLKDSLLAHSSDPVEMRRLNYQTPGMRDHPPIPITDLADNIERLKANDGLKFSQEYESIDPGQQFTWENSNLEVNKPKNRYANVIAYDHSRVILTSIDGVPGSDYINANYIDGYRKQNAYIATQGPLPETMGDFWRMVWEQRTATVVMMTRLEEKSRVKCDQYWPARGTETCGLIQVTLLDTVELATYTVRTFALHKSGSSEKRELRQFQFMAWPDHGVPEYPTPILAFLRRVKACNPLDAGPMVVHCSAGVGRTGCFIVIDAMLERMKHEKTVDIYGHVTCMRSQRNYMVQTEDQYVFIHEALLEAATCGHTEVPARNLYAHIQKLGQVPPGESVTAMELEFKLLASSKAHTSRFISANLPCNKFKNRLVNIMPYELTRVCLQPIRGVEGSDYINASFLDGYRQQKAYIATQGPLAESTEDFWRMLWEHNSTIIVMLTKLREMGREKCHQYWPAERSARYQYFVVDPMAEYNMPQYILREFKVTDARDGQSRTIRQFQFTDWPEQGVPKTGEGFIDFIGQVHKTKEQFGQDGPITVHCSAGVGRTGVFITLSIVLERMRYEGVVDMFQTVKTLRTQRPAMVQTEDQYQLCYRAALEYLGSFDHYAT
Receptor-type tyrosine-protein phosphatase alpha, sequence (P18433 whole entry): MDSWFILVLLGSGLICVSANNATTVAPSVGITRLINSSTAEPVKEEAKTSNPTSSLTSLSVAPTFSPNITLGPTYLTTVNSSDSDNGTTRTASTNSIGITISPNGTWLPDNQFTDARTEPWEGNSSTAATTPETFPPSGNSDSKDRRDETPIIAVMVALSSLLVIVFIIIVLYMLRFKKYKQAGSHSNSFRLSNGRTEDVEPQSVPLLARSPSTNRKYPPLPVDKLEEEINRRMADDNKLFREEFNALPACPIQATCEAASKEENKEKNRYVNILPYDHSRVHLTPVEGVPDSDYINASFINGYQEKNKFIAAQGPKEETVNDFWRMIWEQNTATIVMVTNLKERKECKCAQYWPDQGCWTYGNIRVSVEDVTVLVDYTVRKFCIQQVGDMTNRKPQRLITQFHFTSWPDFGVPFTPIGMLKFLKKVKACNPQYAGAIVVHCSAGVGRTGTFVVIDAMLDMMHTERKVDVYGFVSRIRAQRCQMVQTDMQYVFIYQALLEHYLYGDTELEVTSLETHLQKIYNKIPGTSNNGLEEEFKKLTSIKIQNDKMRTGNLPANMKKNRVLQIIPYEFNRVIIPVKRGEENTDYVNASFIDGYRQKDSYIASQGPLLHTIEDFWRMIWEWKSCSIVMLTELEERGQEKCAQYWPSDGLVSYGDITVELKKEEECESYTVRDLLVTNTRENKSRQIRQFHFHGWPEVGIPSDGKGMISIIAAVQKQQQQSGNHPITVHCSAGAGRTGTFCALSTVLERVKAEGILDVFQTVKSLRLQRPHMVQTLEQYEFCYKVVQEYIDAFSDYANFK

Ki [1]	Ki [2]	Ki [4]	Ki [5]	Structure (SMILES)	also measured
1 µM	11 µM	–	–	CN1CCc2c(sc(NC(=O)C(=O)O)c2C(=O)O)C1	Ki [3]: 22 µM
1.8 µM	29 µM	–	–	O=C(O)C(=O)Nc1sc2c(c1C(=O)O)CCN(Cc1ccc3ccccc3n1)C2	–
–	12 µM	–	–	O=C(O)C(=O)Nc1sc2c(c1C(=O)O)CCN(CCc1ccccn1)C2	Ki [3]: 19 µM
13 µM	–	90 µM	250 µM	O=C(O)C(=O)Nc1cc(-c2ccccc2)sc1C(=O)O	–
0.7 µM	8.3 µM	–	–	COc1cccc(CN2CCc3c(sc(NC(=O)C(=O)O)c3C(=O)O)C2)c1	–
1.3 µM	–	–	52 µM	O=C1CCc2c(sc(NC(=O)C(=O)O)c2C(=O)O)C1	–
–	5.9 µM	–	–	O=C(O)C(=O)Nc1sc2c(c1C(=O)O)CCN(CCC(c1ccccc1)c1ccccc1)C2	–
12 µM	–	400 µM	320 µM	O=C(O)C(=O)Nc1sc2c(c1C(=O)O)CCCCC2	–
–	–	410 µM	290 µM	O=C(O)C(=O)Nc1sc2c(c1C(=O)O)CCCC2	–
1.1 µM	12 µM	–	–	O=C(O)C(=O)Nc1sc2c(c1C(=O)O)CCN(Cc1ccncc1)C2	–
2.5 µM	–	50 µM	200 µM	O=C(O)COc1ccc(-c2cc(NC(=O)C(=O)O)c(C(=O)O)s2)cc1	–
1 µM	23 µM	–	–	O=C(O)C(=O)Nc1sc2c(c1C(=O)O)CCN(Cc1ccccn1)C2	Ki [3]: 48 µM
160 µM	–	> 2000 µM	1000 µM	O=C(O)C(=O)Nc1cnccc1C(=O)O	–
–	15 µM	–	–	O=C(O)C(=O)Nc1sc2c(c1C(=O)O)CCN(CCc1ccc(OCc3ccccc3)cc1)C2	Ki [3]: 10 µM
11 µM	–	90 µM	200 µM	O=C(O)C(=O)Nc1cc(-c2ccsc2)sc1C(=O)O	–
26 µM	–	–	93 µM	O=C(O)C(=O)Nc1cc(-c2ccc(Oc3ccccc3)cc2)sc1C(=O)O	–
–	–	> 2000 µM	> 2000 µM	Cc1cccc(C(=O)O)c1NC(=O)C(=O)O	Ki [6]: 1100 µM
–	–	–	170 µM	O=C(O)C(=O)Nc1sc2c(c1C(=O)O)CCOC2	bioavailability [7]: 85%; half-life [8]: 1.3 h; clearance [9]: 17 mL/min/kg
1 µM	14 µM	–	–	O=C(O)C(=O)Nc1sc2c(c1C(=O)O)CCN(Cc1ccccc1)C2	Ki [3]: 24 µM
–	42 µM	–	–	O=C(O)C(=O)Nc1sc2c(c1C(=O)O)CCN(Cc1ccc3ccccc3c1)C2	Ki [10]: 34 µM
12 µM	–	–	530 µM	COc1cccc(-c2cc(NC(=O)C(=O)O)c(C(=O)O)s2)c1	–
–	–	–	–	O=C(O)C(=O)Nc1cscc1C(=O)O	Ki [11]: 75 µM
–	–	> 2000 µM	870 µM	O=C(O)C(=O)Nc1ccccc1C(=O)O	–
–	11 µM	–	–	O=C(O)C(=O)Nc1sc2c(c1C(=O)O)CCN(CCc1cccc3ccccc13)C2	Ki [3]: 11 µM
–	8 µM	–	–	O=C(O)C(=O)Nc1sc2c(c1C(=O)O)CCN(CCc1ccc(-c3ccccc3)cc1)C2	Ki [3]: 12 µM
2 µM	–	–	215 µM	O=C(O)C(=O)Nc1sc2c(c1C(=O)O)CCC(O)C2 (stereo not drawn)	–
0.29 µM	4.7 µM	–	–	O=C(O)C(=O)Nc1sc2c(c1C(=O)O)CCNC2	bioavailability [7]: 56%; Vd [12]: 0.9 L/kg; half-life [13]: 2.8 h; Ki [3]: 9.4 µM; clearance [9]: 6.4 mL/min/kg
5.1 µM	–	–	363 µM	O=C(O)C(=O)Nc1sc2c(c1C(=O)O)CC[S+]([O-])C2 (stereo not drawn)	–

Ki [1]	Ki [2]	Ki [4]	Ki [5]	Structure (SMILES)	also measured
8.3 µM	–	–	100 µM	O=C(O)C(=O)Nc1sc2c(c1C(=O)O)CCSC2	–
12 µM	–	900 µM	340 µM	O=C(O)C(=O)Nc1sc2c(c1C(=O)O)CCC2	–
8 µM	–	–	1790 µM	COc1cc(OC)cc(-c2cc(NC(=O)C(=O)O)c(C(=O)O)s2)c1	–
6.1 µM	–	113 µM	250 µM	Nc1cccc(-c2cc(NC(=O)C(=O)O)c(C(=O)O)s2)c1	–
10 µM	–	160 µM	100 µM	O=C(O)C(=O)Nc1cc(-c2ccc(Cl)cc2)sc1C(=O)O	–
0.9 µM	12 µM	–	–	O=C(O)C(=O)Nc1sc2c(c1C(=O)O)CCN(Cc1cccnc1)C2	–
2000 µM	–	2000 µM	> 2000 µM	Cc1csc(C(=O)O)c1NC(=O)C(=O)O	–
4.7 µM	–	165 µM	700 µM	O=C(O)C(=O)Nc1cc(-c2cccc([N+](=O)[O-])c2)sc1C(=O)O	–
13 µM	–	50 µM	100 µM	CC(C)Cc1ccc(-c2cc(NC(=O)C(=O)O)c(C(=O)O)s2)cc1	–
37 µM	–	2000 µM	> 2000 µM	O=C(O)C(=O)Nc1ccsc1C(=O)O	–
9 µM	–	–	150 µM	COc1ccc(-c2cc(NC(=O)C(=O)O)c(C(=O)O)s2)cc1	–
–	–	420 µM	89 µM	O=C(O)C(=O)Nc1ccc(I)cc1C(=O)O	Ki [6]: 14 µM
1100 µM	–	> 2000 µM	> 2000 µM	CN(C(=O)C(=O)O)c1ccccc1C(=O)O	–
1700 µM	–	> 2000 µM	> 2000 µM	Cc1cccc(NC(=O)C(=O)O)c1C(=O)O	–
4.5 µM	–	–	210 µM	O=C(O)C(=O)Nc1cc(-c2ccc(O)cc2)sc1C(=O)O	–
18 µM	–	550 µM	800 µM	O=C(O)C(=O)Nc1ccc2cc[nH]c2c1C(=O)O	–
–	9 µM	–	–	O=C(O)C(=O)Nc1sc2c(c1C(=O)O)CCN(CCc1ccsc1)C2	Ki [3]: 12 µM
8 µM	–	450 µM	180 µM	O=C(O)C(=O)Nc1cc2[nH]ccc2cc1C(=O)O	–
–	8.7 µM	–	–	O=C(O)C(=O)Nc1sc2c(c1C(=O)O)CCN(CCc1ccncc1)C2	Ki [3]: 13 µM
108 µM	–	> 2000 µM	–	O=C(O)C(=O)Nc1sccc1C(=O)O	–
6.1 µM	–	–	322 µM	O=C(O)C(=O)Nc1sc2c(c1C(=O)O)CCS(=O)(=O)C2	–
16 µM	–	–	65 µM	O=C(O)C(=O)Nc1cc(-c2ccc(OCc3ccccc3)cc2)sc1C(=O)O	–
–	16 µM	–	–	O=C(O)C(=O)Nc1sc2c(c1C(=O)O)CCN(CCc1ccccc1OCc1ccccc1)C2	Ki [3]: 17 µM
14 µM	–	700 µM	280 µM	O=C(O)C(=O)Nc1ccc(-c2ccccc2)cc1C(=O)O	–
25 µM	–	–	980 µM	COc1ccc(-c2cc(NC(=O)C(=O)O)c(C(=O)O)s2)cc1OC	–
8 µM	–	110 µM	210 µM	O=C(O)C(=O)Nc1cc(-c2ccc(F)cc2)sc1C(=O)O	–
–	7.3 µM	–	–	O=C(O)C(=O)Nc1sc2c(c1C(=O)O)CCN(CCCc1ccccc1)C2	Ki [3]: 12 µM
